Data set [1] can be described thus: Cytotoxicity against paclitaxel-resistant human HCT116tax cells assessed as DNA damage by measuring fluorescence intensity incubated for 30 mins by Hoechst 33342 staining accumulation assay. The following applies: 0.5 h. Format: functional, cell-based. The method, boiled down: (§1)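 Hoechst 33342 retention measured in paclitaxel-resistant HCT116tax cells and in HCT116 cells transfected with MDR1- or BCRP-expressing plasmids. The dye was read by its blue fluorescence without washing. Tariquidar (1 μM) and sodium orthovanadate (500 μM) served as reference inhibitors. Accumulation is expressed relative to the vanadate-induced fluorescence difference, set as 100%.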

Data set [2] has as its system HCT-116. As to the kind of experiment: Cytotoxicity against human HCT-116 cells overexpressing human MDR1 assessed as DNA damage by measuring fluorescence intensity at 100 uM incubated for 30 mins by Hoechst 33342 staining accumulation assay. Format: functional, cell-based. The essentials: as §1
The subject of data set [3] is HCT-116. Briefly: Cytotoxicity against in human HCT-116 cells overexpressing human BCRP assessed as DNA damage by measuring fluorescence intensity at 100 uM incubated for 30 mins by Hoechst 33342 staining accumulation assay. Format: functional, cell-based. The method, boiled down: as §1
Data set [4] relates to HCT-116. As to the kind of experiment: Cytotoxicity against human HCT-116 cells incubated for 48 hrs by MTT assay. Particulars: HCT-116, 48 h. The data set is classed as functional, cell-based. The method, boiled down: (§2)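 Wild-type HCT116 cells were exposed for 48 h in OptiMEM, with or without paclitaxel. Viability was read by MTT and normalised to wells containing 0.5% DMSO, taken as 100%.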

Data set [5] is described as follows: Cytotoxicity against paclitaxel-resistant human HCT116tax cells incubated for 48 hrs by MTT assay. Format: functional, cell-based.
For data set [6], the system named is HCT-116. As to the kind of experiment: Cytotoxicity against human HCT-116 cells overexpressing human MDR1 incubated for 48 hrs by MTT assay. Format: functional, cell-based. The following applies: HCT-116, 48 h.
In data set [7] the test system is HCT-116. Briefly: Cytotoxicity against human HCT-116 cells overexpressing human BCRP incubated for 48 hrs by MTT assay. Format: functional, cell-based. Particulars: HCT-116, 48 h.
Data set [8] is described as follows: Cytotoxicity against human HEK293 cells incubated for 48 hrs by MTT assay. The data set is classed as toxicity, cell-based.
Data set [9] relates to HCT-116. Briefly: Cytotoxicity against human HCT-116 cells assessed as reduction on cell viability at 100 uM incubated for 48 hrs in presence of paclitaxel by MTT assay. The data set is classed as functional, cell-based. The method, boiled down: as §2
In data set [10] the test system is HCT116tax. As to the kind of experiment: Cytotoxicity against paclitaxel-resistant human HCT116tax cells assessed as reduction on cell viability at 100 to 200 uM incubated for 48 hrs in presence of paclitaxel by MTT assay. The data set is classed as functional, cell-based. Particulars: dose 100-200 µM.

Calls of active or inactive are those of the source. The calls are words filed in the database; no cut-off is given here.

`Nc1ncnc2c1ncn2COCCO`: the IC50 in [1] was found to be 7.3 µM. Besides, the result in data set [2], in data set [3], in data set [9] and in data set [10] was Active. Besides, the EC50 in [4], in data set [5], in data set [6] and in [7] was > 100 µM in each case. Besides, in data set [8], the EC50 at 48 h is > 100 µM.
With `CC(C)[C@@H]1NC(=O)[C@@H]2CCCN2C1=O`, the 50% inhibitory concentration (IC50) in data set [1] stood at 6.2 µM. Also, the result in data set [2], in data set [3], in data set [9] and in [10] was Active. In addition, the 50% effective concentration (EC50) in data set [4], in data set [5], in data set [6] and in [7] was > 100 µM each time. Besides, the concentration for a half-maximal effect (EC50) at 48 h in [8] is > 100 µM.
In the case of `NC(=O)c1ncn([C@@H]2O[C@H](CO)[C@@H](O)[C@H]2O)c1N` [ACADESINE], the IC50 in data set [1] is 5.3 µM. The result in data set [2], in data set [3], in data set [9] and in [10] was Active. Besides, the concentration giving a half-maximal response (EC50) in [4], in data set [5], in data set [6] and in [7] was > 100 µM each time. Also, the concentration giving a half-maximal response (EC50) at 48 h in data set [8] was > 100 µM.
With `Nc1ncnc2c1ncn2[C@@H]1O[C@H](COP(=O)(O)O)[C@@H](O)[C@H]1O` [ADENOSINE PHOSPHATE], the IC50 in [1] was found to be 3.2 µM. The result in data set [2], in data set [3], in data set [9] and in [10] was Active. The EC50 in data set [4], in [5], in data set [6] and in data set [7] was > 100 µM each time. Further, in data set [8], the half-maximal effective concentration (EC50) at 48 h was > 100 µM.
For `NC(=O)c1ncn([C@@H]2O[C@H](CO)[C@@H](O)[C@H]2O)n1` [RIBAVIRIN], in data set [1], the IC50 stood at 5 µM. Further, the result in data set [2], in data set [3], in data set [9] and in data set [10] was Active. In addition, the 50% effective concentration (EC50) in data set [4], in data set [5], in [6] and in [7] was > 100 µM each time. Moreover, the EC50 at 48 h in data set [8] is > 100 µM.
As to ORTHOVANADATE, the outcome in [2] and in data set [3] was Active.

The values above are taken from ChEMBL document CHEMBL5104221, “ATP Mimetic Attack on the Nucleotide-Binding Domain to Overcome ABC Transporter Mediated Chemoresistance” (ACS Med Chem Lett, 2022).
